# Hits are enriched below; roughly 3% of the tested compounds scored in any of these assays.
# Myeloid diff 2 – myeloid differentiation induction; ER-HoxA9 myeloid progenitors, lysozyme-GFP differentiation, flow cytometry; calls only at 10 µM; 360,000 tested, 1% active;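 active = normalized GFP-positive differentiation at or above the plate's own cutoff, the solvent-only control mean plus 3 SD; inconclusive = no clear call, values can overlap the other calls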;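 also: cells exposed to compound for four days before flow analysis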
# SENP1 inh – inhibitors of human SENP1 SUMO protease catalytic domain | inhibition, % at 10 µM | recombinant SENP1 catalytic domain, CyPet-SUMO1-YPet FRET cleavage | Q9P0U3 | AID 624204 | 360,000 tested, 0.21% active;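 active = inhibition at least 30% at 10 µM, raw YFP signal under a set limit, fluorescence ratio 0.5 to 1.5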;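 also: 0% = enzyme with DMSO and 100% = no enzyme wells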
# Target sequence (Q9P0U3 419-644 limits assumed): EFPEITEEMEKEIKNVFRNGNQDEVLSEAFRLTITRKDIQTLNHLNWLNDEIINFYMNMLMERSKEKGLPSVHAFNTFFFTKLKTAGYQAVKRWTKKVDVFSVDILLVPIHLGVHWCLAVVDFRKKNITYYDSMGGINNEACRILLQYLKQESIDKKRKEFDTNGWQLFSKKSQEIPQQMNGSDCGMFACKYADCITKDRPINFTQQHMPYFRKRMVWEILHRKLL
#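 Test system: human SENP1 catalytic domain; medium: Tris pH 8 buffer plus EDTA, NaCl, BME, BSA, NP40, catalase; incubation: 50 min reaction at room temperature; technique: FRET, CFP and YFP emission; controls: no-enzyme low control and enzyme-plus-DMSO high control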
# Cardio protect – protects H9c2 cardiomyocytes from peroxide injury; H2O2 injury protection, ATPLite, 2 h; protection from H2O2 cell death, % at 20 µM; 360,000 tested, 0.63% active;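 active = compounds giving at least 50% protection of heart cells from peroxide-induced death in the single-dose screen, raw or plate-pattern-corrected value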;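 also: 0% = DMSO wells with peroxide and 100% = DMSO wells without peroxide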
# Exocytosis inh – lytic granule exocytosis inhibition; 360,000 tested, 0.66% active; AID 651702; inhibition, % at 10 µM; TALL-104 LAMP-1 surface exposure, flow cytometry; cells stimulated with thapsigargin and PMA;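 active = inhibition above about 55%, limit read from the data; inconclusive = no clear call, values can overlap the other calls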
# Pemphigus Ab inh – inhibitors of pemphigus antibody binding to human desmoglein-3; P32926; DSG3-coupled beads, scFv-anti-DSG3-GFP binding, flow cytometry; stronger effect = lower value; binding (percent of control), % at 10 µM; 310,000 tested, 0.48% active; AID 588358;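 active = binding more than 3 SD below its plate's average and above zero; inconclusive = below that plate limit but binding exactly zero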;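 also: hits lower antibody fragment binding to DSG3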
# HNF4A DNA FP – change in binding of human HNF4 alpha to DNA. HNF4a-FITC DNA binding, fluorescence polarization, 1 h. activity change, % at 10 µM. AID 1224865. P41235. 360,000 tested, 0.3% active; in the data active = activity change above about 30%, passing the limit was not always enough
# Target sequence (P41235 whole entry, looked up): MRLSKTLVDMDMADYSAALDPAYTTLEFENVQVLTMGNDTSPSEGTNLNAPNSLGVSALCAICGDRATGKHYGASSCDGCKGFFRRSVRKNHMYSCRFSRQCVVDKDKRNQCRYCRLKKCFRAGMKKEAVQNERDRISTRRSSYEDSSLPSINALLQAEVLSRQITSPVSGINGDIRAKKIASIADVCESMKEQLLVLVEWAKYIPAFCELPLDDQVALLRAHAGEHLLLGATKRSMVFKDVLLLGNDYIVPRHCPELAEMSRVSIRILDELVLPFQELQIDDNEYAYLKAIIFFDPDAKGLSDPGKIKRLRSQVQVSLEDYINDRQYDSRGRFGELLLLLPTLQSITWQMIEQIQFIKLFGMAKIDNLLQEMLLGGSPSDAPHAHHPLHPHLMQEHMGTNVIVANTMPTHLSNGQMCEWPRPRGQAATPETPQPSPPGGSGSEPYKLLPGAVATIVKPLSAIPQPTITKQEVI
# SENP1 inh conf – SENP1 (human) inhibition, single concentration confirmation; recombinant SENP1, CyPet-SUMO1-YPet FRET cleavage; shares compounds with SENP1 inh; inhibition, % at 10 µM; 520 tested, 34% active; in the data active = inhibition mostly above about 35%, no sharp cut-off; inactive = mostly below about 32%;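 also: 0% = enzyme with DMSO and 100% = no enzyme control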
# SENP1 kin conf – confirmation of human SENP1 SUMO protease inhibitors, kinetic; shares compounds with SENP1 inh; recombinant SENP1, CyPet-SUMO1-YPet FRET kinetic cleavage; inhibition, % at 10 µM; 520 tested, 26% active; in the data active = inhibition mostly above about 32%, no sharp cut-off; inactive = mostly below about 29%;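 also: 0% = DMSO with enzyme and 100% = no enzyme substrate only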
# * hit, by the source's call; i = inactive; ? = inconclusive; / = no result given; + = active, no number; ! = a repeat was not active.
SMILES,Myeloid diff 2,SENP1 inh,Cardio protect,Exocytosis inh,Pemphigus Ab inh,HNF4A DNA FP,others
COc1cc(C2CC(=O)c3cnc(N4CCN(Cc5ccccc5)CC4)nc3C2)cc(OC)c1OC (centres undefined),i,2.4,-3.4,1.0,102.7,0.5,
CC1(C)CC(=O)C2=C(C1)Nc1ccccc1S2,i,46.0*,0.8,0.6,95.4,-3.5,SENP1 inh conf=29.3*;SENP1 kin conf=4.9
COc1cccc(NC2=Nc3cccc4cccc2c34)c1,i,80.7*,-9.7,-2.8,101.0,18.7,SENP1 inh conf=54.8*;SENP1 kin conf=33.3*
Cc1cc(C)c2cc(C#N)c(SCC(=O)Nc3cc(C)on3)nc2c1,i,50.3*,0.9,-15.0,113.5,1.5,SENP1 inh conf=-14.4;SENP1 kin conf=5.7
Nc1ccc2oc(=O)c(-c3ccccc3)cc2c1,i,67.9*,-1.8,0.5,96.0,-1.7,SENP1 inh conf=17.1;SENP1 kin conf=16.5
COc1ccccc1CC(=O)Nc1ccc(S(=O)(=O)N(C)C2CCN(C)CC2)cc1,i,2.0,-1.6,2.3,103.0,1.9,
COc1ccc(CNc2ccc3c(c2)CCC3)cc1Br,i,-33.8,-4.1,6.8,128.0,6.6,
CCN(CC)CCNc1ccc(CO)c2oc3cc(Cl)ccc3c(=O)c12,i,47.5*,-15.1,6.1,106.9,2.0,SENP1 inh conf=55.4*;SENP1 kin conf=35.0*
COc1cc(NC2=Nc3cccc4cccc2c34)cc(OC)c1OC,i,68.2*,1.8,-1.4,107.5,9.4,SENP1 inh conf=39.0*;SENP1 kin conf=21.8
CCCCn1c(-c2ccccc2)cnc1SCC(=O)NCCc1ccc(OC)c(OC)c1,i,-3.4,-4.7,1.7,101.6,2.6,
C[C@H]1c2cccc(O)c2C(O)=C2C(=O)C3(O)C(O)=C(C(N)=O)C(=O)[C@@H](N(C)C)[C@@H]3[C@@H](O)[C@@H]21 (some centres undefined),i,6.5,7.1,3.4,92.5,1.6,
COc1ccc(CCN(C)C2CCCN(C(=O)Cn3cnnn3)C2)cc1OC (centres undefined),i,-1.7,0.1,-4.2,109.5,1.6,
O=C(CN1C(=O)c2ccccc2C1=O)OCC(=O)N1CCc2ccccc2C1,i,-0.9,5.9,-1.6,105.3,-6.7,
COc1cc2c(cc1OC)CN(CC(=O)Nc1ccc(C)c(S(=O)(=O)N3CCOCC3)c1)CC2,i,-27.7,-3.1,-1.1,/,-4.0,
CCc1cc2ccc(C)cc2nc1SCC(=O)c1ccc(NC(C)=O)cc1,i,-26.0,-10.2,0.8,94.3,-2.0,
O=C(CCCN1C(=O)c2cccc3cccc(c23)C1=O)N1CCN(c2ccc(F)cc2)CC1,i,-2.0,38.4,-1.1,94.5,-4.8,
O=C1/C(=C/c2ccc([N+](=O)[O-])cc2)Oc2cc(O)ccc21,i,62.5*,-21.3,0.6,94.2,5.7,SENP1 inh conf=45.0*;SENP1 kin conf=26.1
O=C1N(Cc2cccc(Cl)c2)C[C@@H]2C[C@@H](c3c[nH]c4ccccc34)N3CCC[C@@]123,+,6.0,-7.8,0.1,204.3,85.5*,
O=C(Nc1nnc(-c2ccc3c(c2)CCCC3)o1)c1ccccc1,i,-3.6,52.1*,4.4,100.1,-2.3,
O=C(N/N=C/c1cc(Br)c(Br)o1)c1cccnc1,i,34.7*,0.6,12.3,101.5,-25.8,SENP1 inh conf=7.3;SENP1 kin conf=2.6
CC(=O)c1ccccc1Oc1nc(CN2CCOCC2)nc2scc(-c3cccs3)c12,i,44.1*,4.0,-3.5,/,-4.2,SENP1 inh conf=52.4*;SENP1 kin conf=33.0*
COc1ccc(N(C(=O)c2snc(C(N)=O)c2N)C(C(=O)NCc2ccc(F)cc2)c2ccc(C)o2)c(OC)c1 (centres undefined),i,-15.1,9.8,14.7,/,1.7,
Cc1cccc(C)c1NC(=O)C(C1CC1)n1c(-c2ccc(=O)[nH]c2)nc2ccccc21 (centres undefined),i,0.5,/,-8.1,/,2.2,
COc1cccc(COC(=O)C(Cc2ccccc2)NC(=O)c2ccco2)c1 (centres undefined),/,3.0,3.8,11.5,104.7,-2.7,
CSc1nnc(C(C)(C)C)c(=O)n1/N=C/c1c(O)ccc2ccccc12,i,33.1*,-0.6,-0.3,89.5,1.8,SENP1 inh conf=-6.7;SENP1 kin conf=3.0
SMILES,Myeloid diff 2,SENP1 inh,Cardio protect,Exocytosis inh,Pemphigus Ab inh,HNF4A DNA FP,others
COc1cc(N2CCCC2)c(OC)cc1/C=C(/C#N)c1ccc(Br)cc1,+,-27.9,-6.8,6.8,236.8,113.4,
N#Cc1ccc(-c2nc3ccc(Cl)cn3c2Cc2ccccc2C(F)(F)F)cc1,i,48.5*,-6.7,1.3,/,2.3,SENP1 inh conf=54.8*;SENP1 kin conf=45.0*
C/C(N)=C(/C#N)C(=O)CSc1nnc(-c2ccc3c(c2)OCO3)o1,i,0.2,1.9,2.2,98.8,-3.5,
COc1ccc(CCNC(=O)c2ccncc2)cc1OC,i,-0.6,-4.4,-1.2,105.8,-0.1,
CN1CCN(c2ccccc2NC(=O)c2ccc(-c3cccc([N+](=O)[O-])c3)o2)CC1,i,3.1,77.0*,3.9,88.2,2.2,
COc1cccc(Oc2nnnn2-c2ccccc2)c1,i,2.6,-0.9,-4.7,96.1,-3.0,
CC(C)n1c(=O)c2ccccc2n1Cc1cn(Cc2cccs2)nn1,i,0.8,3.3,0.5,/,1.2,
COc1ccc(C(=O)COC(=O)Cn2[nH]c(=O)c3ccccc3c2=O)c(OC)c1,i,3.4,61.5*,-0.8,114.9,8.7,
COc1cccc(CNC(=O)C2CSC3(C)CCC(=O)N23)c1 (centres undefined),i,38.5*,-3.1,-6.4,138.8,19.5,SENP1 inh conf=-3.3;SENP1 kin conf=-0.3
COc1ccc(CCn2c(NN)nc3c2c(=O)[nH]c(=O)n3C)cc1,i,3.3,9.1,5.1,78.8*,-31.6,
Cc1sc(-c2ccccn2)nc1OC(=O)c1ccc(F)cc1F,i,51.5*,4.8,2.7,96.5,-1.8,SENP1 inh conf=49.9*;SENP1 kin conf=69.1*
CCOC(=O)CNC(c1ccccc1)c1cc(Br)ccc1NC(=O)CCN1CCOCC1 (centres undefined),i,-0.3,-17.4,46.6,89.4,1.4,
CC1Cc2ccccc2N1Cc1cc(=O)c(OCC(=O)NCCc2ccccc2)co1 (centres undefined),i,0.6,-2.0,4.1,99.6,-2.1,
COC(=O)CSc1nc2cc(OC)ccc2cc1C#N,i,37.4*,-11.0,-1.9,?,-1.3,SENP1 inh conf=16.4;SENP1 kin conf=3.0
CCC(=NN=C(CC)c1ccccc1O)c1ccccc1O,i,46.6*,-6.9,-0.9,92.0,-2.9,SENP1 inh conf=130.1*;SENP1 kin conf=73.4*
CC(=O)N1C[C@H]2CON(C)[C@H]2C[C@H]1c1ccc(-c2ccccc2)cc1,i,1.8,-2.9,1.3,101.7,-4.5,
CC(C)CCN(C(=O)C1=COCCO1)c1c(N)n(Cc2ccccc2)c(=O)[nH]c1=O,i,33.7*,3.9,-5.5,103.6,2.8,SENP1 inh conf=9.3;SENP1 kin conf=6.0
Cc1ccnc(NC(=O)CCC(=O)c2cc(C)sc2C)c1,i,38.2*,2.2,2.2,171.1,21.3,SENP1 inh conf=15.2;SENP1 kin conf=12.8
CC(C)CCN1CCN(Cc2ccc(C#CCCO)cc2)CC1CCO (centres undefined),i,1.5,4.2,-0.2,101.5,1.2,
COc1ccc(Cc2nnc(NC(=O)c3ccc(OC)c(OC)c3)s2)cc1,i,-2.1,-2.2,-7.5,125.9,1.9,
